Source: PubChem (several laboratories)
The list is not random: actives were taken first. Their share in the collection is about 1.1%.
TbHK1 inh – T. brucei hexokinase 1 inhibition | recombinant TbHK1, G6PDH-coupled NADH A340 | inhibition, % at 10 µM | 0.11% of 220,000 active | AID 1430;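 active means inhibition of 50% or more in the single-dose primary screen; inactive means inhibition below 50%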
Diaph inh CS – diaphorase inhibition or chemical oxidation counter-screen. diaphorase resazurin-to-resorufin fluorescence, NADH, 16 min; bacterial (C. kluyveri) enzyme, not human. AID 1217. 0.69% of 190,000 active. inhibition, % at 20 µM;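 active means primary screen inhibition at 20 µM above a set limit, cut at about 50% in these data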;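 further: plate controls were DMSO with full reaction for no effect and wells lacking NADH for full effect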
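Test system: diaphorase enzyme from Clostridium kluyveri; amount: diaphorase at 0.14 U/mL in enzyme working solution; detection: fluorescence of resorufin formed from resazurin, Ex 544/Em 590 nm; times: reaction incubation of 16 min at room temperature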
G6PDH CS – counter-screen for G6PDH assay hits: L. mesenteroides G6PDH inhibition; Purified L. mesenteroides G6PDH, diaphorase/resazurin coupled fluorescence, 45 min; inhibition, % at 5 µM; 0.12% of 200,000 active; AID 1020; in the data active means inhibition above about 50%
PMI activator – phosphomannose isomerase (human) activation. 0.005% of 190,000 active. AID 1214. purified human PMI, coupled resazurin fluorescence, 20 min; active compounds read high; 1 = vehicle control, 0 substrate-free wells. activation factor at 20 µM. P34949;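 active means activation factor of 2 or more at 20 µM, relative to plate controls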
Target sequence (P34949 whole entry, looked up): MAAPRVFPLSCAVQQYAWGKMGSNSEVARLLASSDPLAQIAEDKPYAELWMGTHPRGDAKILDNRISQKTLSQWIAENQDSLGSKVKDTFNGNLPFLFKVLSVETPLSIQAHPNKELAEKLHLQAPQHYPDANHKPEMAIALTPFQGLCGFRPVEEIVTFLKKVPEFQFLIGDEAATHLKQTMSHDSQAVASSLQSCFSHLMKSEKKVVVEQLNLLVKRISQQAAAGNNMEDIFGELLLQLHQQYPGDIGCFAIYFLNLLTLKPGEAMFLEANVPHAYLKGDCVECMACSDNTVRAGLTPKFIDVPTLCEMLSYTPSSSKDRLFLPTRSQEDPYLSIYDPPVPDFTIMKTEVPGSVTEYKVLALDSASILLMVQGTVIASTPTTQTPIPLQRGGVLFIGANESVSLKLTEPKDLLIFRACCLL
Diaphorase act – activates diaphorase or chemically reduces, flagging diaphorase assay artifacts; Diaphorase/resazurin coupled assay, resorufin fluorescence, 16 min; active compounds read high; 1 = vehicle wells, 0 = NADH-free wells; activation factor at 20 µM; 0.005% of 190,000 active; AID 1229;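 active means diaphorase activity raised at least twofold by the compound at 20 µM; inactive means activation factor below 2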
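test system = bacterial diaphorase enzyme (C. kluyveri) | quantity = enzyme 0.07 U/mL final | reagent = NADH substrate 0.114 mM plus resazurin dye 0.1 mM, final | incubation = 16 min enzyme reaction, ambient temperature | buffer or medium = HEPES pH 7.4 buffer with MgCl2 and Tween 20 | signal = fluorescence of resorufin, 544 nm excitation, 590 nm emission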
PMI act hi M6P – activators of human phosphomannose isomerase at near-saturating mannose 6-phosphate. P34949. 0.34% of 190,000 active. activation factor at 20 µM. coupled PMI enzyme assay, resazurin fluorescence, 20 min; active compounds read high; 1 = untreated enzyme, 0 = substrate-free blank. AID 1216;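 active means activation factor of 2 or more at 20 µM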
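Technique: Diaphorase-driven resazurin-to-resorufin fluorescence, excitation 544, emission 590 nm | Assay system: Human PMI in coupled enzyme assay | Times: Enzyme reaction with compound 20 min at room temperature | Medium: HEPES-buffered pH 7.4 with magnesium and detergent | Reagent: Mannose-6-phosphate 1.0 mM (near-saturating) plus 0.22 mM NADP+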
* marks the source's active call; other numbers are inactive results.

For COc1ccc(C(=O)NCCn2cc(SCC(N)=O)c3ccccc32)cc1 the results were TbHK1 inh -10.
O=C(O)c1cccc(NS(=O)(=O)c2ccc(-c3ccc(S(=O)(=O)Nc4cccc(C(=O)O)c4)cc3)cc2)c1 was read as TbHK1 inh 3, Diaph inh CS 51*, G6PDH CS 0, PMI activator 0.9, Diaphorase act 0.5 and PMI act hi M6P 0.5.
For CN(C)c1nc(N)c2ncc(=S)[nH]c2n1 the results were TbHK1 inh -11, Diaph inh CS 52*, G6PDH CS 15, PMI activator 1, Diaphorase act 0.5 and PMI act hi M6P 1.5.
For Nc1[nH]nc2ncc3cc4ccccc4nc3c12 the results were TbHK1 inh -9, Diaph inh CS 55*, G6PDH CS 27, PMI activator 0.7, Diaphorase act 0.5 and PMI act hi M6P 0.6.
For CC(=O)c1ccc(NC(=O)CC2Nc3cccc4cccc(c34)NC2=O)cc1 (configuration not stated) the results were TbHK1 inh -12, Diaph inh CS 84*, G6PDH CS 20, PMI activator 0.8, Diaphorase act 0.2 and PMI act hi M6P 0.9.
For Cc1c(C(=O)c2ccc(Cl)cc2[N+](=O)[O-])c2ccccn2c1CCC#N the results were TbHK1 inh -14, Diaph inh CS 64*, G6PDH CS -1, PMI activator 0.6, Diaphorase act 0.4 and PMI act hi M6P 0.5.
`COc1cccc(CCc2nnc(CCC(=O)NC(C)Cc3cccs3)o2)c1` (configuration not stated) gave TbHK1 inh -11.
`COc1ccc(/C=N\NC(=O)c2cc(O)c(O)c(O)c2)cc1CN1CCN(c2ccc(F)cc2)CC1` gave TbHK1 inh -13, Diaph inh CS 63*, G6PDH CS -20, PMI activator 0.4, Diaphorase act 0.4 and PMI act hi M6P 0.5.
Screening CCn1c(SCC(=O)c2ccc(O)c(O)c2)nnc1-c1ccccc1OC returned TbHK1 inh 47, Diaph inh CS 40, G6PDH CS 8, PMI activator 0.9, Diaphorase act 0.6 and PMI act hi M6P 1.
COc1ccc(-c2cc(=O)c3c(O)c(OC)c(O)cc3o2)cc1 was read as TbHK1 inh -16, Diaph inh CS 6, G6PDH CS 15, PMI activator 1, Diaphorase act 0.9 and PMI act hi M6P 1.1.
For CCC(C)C1=CC(=Nc2c(C)n(C)n(-c3ccccc3)c2=O)C=C(C(C)CC)C1=O (configuration not stated) the results were TbHK1 inh -6, Diaph inh CS 68*, G6PDH CS -4, PMI activator 0.5, Diaphorase act 0.3 and PMI act hi M6P 0.4.
`COc1cc(/C=C2\SC(=O)N(Cc3ccc(Cl)cc3)C2=O)cc([N+](=O)[O-])c1O` gave TbHK1 inh 13, Diaph inh CS 87*, G6PDH CS 16, PMI activator 0.9, Diaphorase act 0.1 and PMI act hi M6P 0.9.
`Cn1c2ccccc2c(=O)n2c(=O)c3ccccc3cc12` gave TbHK1 inh -17, Diaph inh CS 16, G6PDH CS 51*, PMI activator 0.9, Diaphorase act 0.8 and PMI act hi M6P 0.5.
CCOC(=O)C1(C)/C(=N/Nc2cccc(Cl)c2)C(=O)C(=O)N1c1ccccc1 (configuration not stated) was read as TbHK1 inh -1, Diaph inh CS 19, G6PDH CS 8, PMI activator 1.4, Diaphorase act 0.8 and PMI act hi M6P 2.3*.
For CCOC(=O)CC1=C(C(=O)OCC)C(c2ccc(C)o2)C(C#N)=C(N)O1 (configuration not stated) the results were TbHK1 inh -38, Diaph inh CS 8, G6PDH CS -10, PMI activator 0.9, Diaphorase act 0.9 and PMI act hi M6P 1.1.
For c1cc2c3c(cccc3c1)C(N1CCCCC1)=N2 the results were TbHK1 inh -10, Diaph inh CS 43, G6PDH CS 52*, PMI activator 0.7, Diaphorase act 0.6 and PMI act hi M6P 0.4.
Screening CCC1=NN2C(=N)/C(=C/c3c(C)nn(-c4ccccc4)c3Cl)C(=O)N=C2S1 returned TbHK1 inh -16, Diaph inh CS 6, G6PDH CS -5, PMI activator 1.1, Diaphorase act 0.9 and PMI act hi M6P 1.
`CCOC(=O)c1c(C)c(C(=O)O)n(C)c1C` gave TbHK1 inh 16, Diaph inh CS 12, G6PDH CS 4, PMI activator 1, Diaphorase act 0.9 and PMI act hi M6P 0.9.
For COc1ccc(NC(=S)Nc2ccc(Oc3ccccc3)cc2)cc1 the results were TbHK1 inh 6, Diaph inh CS -8, G6PDH CS 1, PMI activator 1, Diaphorase act 1.1 and PMI act hi M6P 0.9.
Screening CSCCC1Nc2ccc(S(=O)(=O)N3CCOCC3)cc2NC1=O (configuration not stated) returned TbHK1 inh -5, Diaph inh CS 8, G6PDH CS 2, PMI activator 1.9, Diaphorase act 0.9 and PMI act hi M6P 2.6*.
`C/C(=N\Nc1ccccc1Cl)c1ccc(-n2ccnc2)cc1` gave TbHK1 inh -6, Diaph inh CS -21, G6PDH CS -1, PMI activator 1.7, Diaphorase act 1.2 and PMI act hi M6P 2.7*.
O=C(NCc1ccccc1)c1sc(=S)n2c1[nH]c(=O)c1ccccc12 was read as TbHK1 inh -6, Diaph inh CS 73*, G6PDH CS 8, PMI activator 1, Diaphorase act 0.3 and PMI act hi M6P 0.9.
Cc1ccc(C(=O)NC(=S)NNC(=O)CC#N)cc1 was read as TbHK1 inh -5, Diaph inh CS 57*, G6PDH CS 9, PMI activator 0.9, Diaphorase act 0.4 and PMI act hi M6P 1.
`O=C(Nc1ccc2nc(-c3ccco3)c(-c3ccco3)nc2c1)NC1CC1` gave TbHK1 inh -1, Diaph inh CS 80*, G6PDH CS 22, PMI activator 1.3, Diaphorase act 0.2 and PMI act hi M6P 1.
Screening CCCCC1OC2(C)OC(=N)C1(C#N)C(C#N)(C#N)C2c1ccccc1 (configuration not stated) returned TbHK1 inh 0, Diaph inh CS 58*, G6PDH CS -21, PMI activator 0.6, Diaphorase act 0.4 and PMI act hi M6P 0.6.
For O=S(=O)(NC(=S)NC1CCCCC1)c1ccc(Br)cc1 the results were TbHK1 inh -3, Diaph inh CS 20, G6PDH CS 2, PMI activator 0.9, Diaphorase act 0.8 and PMI act hi M6P 1.
CN(C1=C(NC(=O)c2ccccc2)C(=O)c2ccccc2C1=O)C1CCS(=O)(=O)C1 (configuration not stated) was read as TbHK1 inh 19, Diaph inh CS 59*, G6PDH CS 34, PMI activator 0.8, Diaphorase act 0.4 and PMI act hi M6P 0.8.
Screening CC(=O)NC(c1ccco1)c1ccc2cccnc2c1O (configuration not stated) returned TbHK1 inh 7, Diaph inh CS 53*, G6PDH CS 42, PMI activator 0.8, Diaphorase act 0.5 and PMI act hi M6P 0.7.
`C/C(CC(=O)Nc1cccc(Cl)c1Cl)=N\NC(=O)c1ccccc1C` gave TbHK1 inh -3, Diaph inh CS 0, G6PDH CS 1, PMI activator 1, Diaphorase act 1 and PMI act hi M6P 1.
`O=C1CS/C(=N\N=C\c2ccccc2Cl)N1CC1CC1` gave TbHK1 inh -1.
Screening C/C(=N\OC(=O)C1CC1)C1CC1c1ccc(F)cc1 (configuration not stated) returned TbHK1 inh 8, Diaph inh CS 14, G6PDH CS 2, PMI activator 1, Diaphorase act 0.9 and PMI act hi M6P 0.9.
